Measured values reported in PMC5672925 (British Journal of Cancer, 2017).
“Also recorded” adds a separate entry of the source.

Experiments:
[1] = test system: relapsed and/or refractory MM; settings: ref Richardson et al, cited from earlier work
[2] = test system: relapsed/refractory multiple myeloma; assay type: in vivo, human; settings: comparison with historical single-agent BTZ
Method in brief: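 Response graded by IMWG criteria, with minimal response added per ASH-FDA panel. Assessed in evaluable phase II patients plus phase I patients at RP2D (KW-2478 175 mg m−2 i.v. over 1 h, 30 min after BTZ 1.3 mg m−2 bolus, days 1, 4, 8, 11 of 21-day cycles). Duration of response ran from first CR/PR/MR to PD or death. PFS ran from treatment day 1 to PD or death. Both by Kaplan–Meier.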

[3] = test system: patients with advanced, relapsed/refractory B-cell malignancies (predominantly with MM); settings: ref Yong et al, 2016, cited from earlier work
[4] = test system: patients with relapsed/refractory MM; test: Safety: treatment-related adverse events; assay type: in vivo, human
Method in brief: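 Safety population was all patients receiving ≥1 dose. AEs were graded by CTCAE v4.0; treatment-related meant possibly, probably or definitely drug-related per investigator. Vital signs, vision, peripheral neuropathy, haematology and chemistry were checked at screening, on days 1, 4, 8, 11 and 16–18 of each cycle, at end of treatment and at 30-day follow-up. Phase I screening included slit-lamp retinal examination.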

MM models = settings: cited from earlier work
[5] = Plasma pharmacokinetics of KW-2478 in phase I, cycle 1; assay type: in vivo, human
[6] = test system: patients with relapsed/refractory MM; test: Phase I dose escalation; assay type: in vivo, human; settings: days 1, 4, 8, 11 every 3 weeks, up to KW-2478 175 mg m^−2 plus BTZ 1.3 mg m^−2
Method in brief: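 DLT window was cycle 1, graded by CTCAE v4.0. DLT was related non-haematologic grade ≥3 toxicity (controllable GI events excepted) or grade 4 haematologic toxicity (neutropenia ≤5 days excepted).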

[7] = large-scale phase III trials, 2005, Orlowski et al, 2007

CC(C)C[C@H](NC(=O)[C@H](Cc1ccccc1)NC(=O)c1cnccn1)B(O)O [BTZ, bortezomib]
ORR, BTZ alone (reference) ([1]; SUMMIT trial, 2006): 35%
Median PFS, single-agent BTZ [1, 7]: ~6 months
ORR, single-agent BTZ [1, 7]: ~40%

CCc1c(O)cc(O)c(C(=O)c2ccc(OCCN3CCOCC3)c(OC)c2)c1CC(=O)N(CCOC)CCOC [KW-2478]
Contribution of KW-2478 to the efficacy of BTZ alone [2]: insufficient evidence that KW-2478 added to the efficacy of BTZ alone
Single-agent clinical activity [3]: modest single-agent activity; also recorded: preliminary signs of clinical activity were seen
Tolerability ([3]; single agent): well tolerated
Ocular safety ([4]; in combination with BTZ): did not raise any ocular safety concerns
Effect on toxicity of BTZ in the combination regimen ([4]; in vivo): did not enhance the toxicity of BTZ
Antitumour activity (MM models; KW-2478 alone, ref Nakashima et al, 2010): exhibits antitumour activity
Antitumour activity in MM cells in the presence of bone marrow stromal cells (MM models; ref Juliger et al, 2008): retained
Mean CL, range ([5]; 130 mg m^−2 dose): 25.9 to 33.3 L/h
Mean CL, range ([5]; 175 mg m^−2 dose): 32.2 to 62.0 L/h
Effect of increase in BTZ dose on KW-2478 pharmacokinetics ([5]; co-administered BTZ 1 vs 1.3 mg m^−2): did not affect
Accumulation ([5]; day 11 vs day 1, cycle 1): Accumulation did not occur
Maximum tolerated dose (MTD) [6]: not reached
